Compounds with a hit are over-represented: about 2.5% of the library has one in this group of screens.
Insulin prom inh: TRM-6 insulin promoter activity inhibition. inhibition, % at 2 µM. 0.9% of 130,000 active. AID 1273. TRM-6 cells (human fetal islet line), insulin promoter-eGFP reporter, imaging; reporter expression induced with tamoxifen;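 active = inhibition above the mean plus 3 SD, with well images judged a real hit on visual review, cut at about 60% in these data, passing the limit was not always enough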
NPY2 pot ag: human NPY-Y2 potentiation or agonism, primary screen; cells expressing NPY-Y2, potentiator/agonist read-out; 0.45% of 220,000 active; activation, % at 3.6 µM; P49146; in the data active = activation above about 27%;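 note: cells stimulated with NPY near EC25 plus isoproterenol at EC100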
NPY Y2 blocker: antagonists of human neuropeptide Y receptor Y2; inhibition, % at 2.7 µM; 0.99% of 140,000 active; NPY-Y2 expressing cells, antagonist mode; in the data active = inhibition above about 17%
NPY1 pot ag: human NPY-Y1 potentiation or agonism, primary screen | NPY-Y1 expressing cells, potentiator/agonist activation | activation, % at 3.6 µM | 0.37% of 220,000 active; in the data active = activation above about 33%, passing the limit was not always enough;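 note: cells stimulated with NPY at EC10 then isoproterenol at EC100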
Target sequence (P25929 whole entry, looked up): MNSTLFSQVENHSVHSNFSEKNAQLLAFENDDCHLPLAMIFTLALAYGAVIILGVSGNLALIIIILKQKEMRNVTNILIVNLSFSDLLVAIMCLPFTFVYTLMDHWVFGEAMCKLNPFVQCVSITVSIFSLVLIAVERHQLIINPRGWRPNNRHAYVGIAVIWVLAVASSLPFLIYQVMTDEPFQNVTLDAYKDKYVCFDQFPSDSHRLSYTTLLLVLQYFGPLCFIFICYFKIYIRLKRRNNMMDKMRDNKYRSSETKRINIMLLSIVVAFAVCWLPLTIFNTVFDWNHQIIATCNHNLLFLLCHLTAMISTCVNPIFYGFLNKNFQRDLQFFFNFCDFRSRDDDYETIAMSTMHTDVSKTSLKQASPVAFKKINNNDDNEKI
Insulin prom up: MIN6 insulin promoter up-regulation | 0.3% of 190,000 active | z-score at 5 µM | MIN6 insulin promoter-GFP reporter, high-content imaging; stronger effect = higher value | AID 1625;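 active = z-score above 3 at 5 µM with at least 500 cells counted in the well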
NPY Y1 blocker: antagonists of human neuropeptide Y receptor Y1. HEK293-CNG Y1 cells, membrane potential fluorescence; NPY at EC95, then isoproterenol. inhibition, % at 3.6 µM. 1% of 200,000 active;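 active = inhibition above the campaign mean inhibition of all tested compounds plus 3 SD, cut at about 20% in these data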
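Material: Y1- and CNG-channel-expressing HEK293 cells / Probe or stimulus: NPY 25 nM then isoproterenol 1 µM plus Ro 20-1724 25 µM / Doses: 3.6 µM single dose, DMSO 0.4% / Schedule: compound incubation 1 h at room temperature, readout 45 min post-stimulation / Signal: membrane potential fluorescence / Benchmarks: isoproterenol-only wells as full block versus NPY-plus-isoproterenol wells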
Numbers stand for hits; n = inactive; u = inconclusive; x = no result shown.

SMILES | Insulin prom inh | NPY2 pot ag | NPY Y2 blocker | NPY1 pot ag | Insulin prom up | NPY Y1 blocker
COc1ccc(C(C(=O)Nc2ccc(C(C)C)cc2)N(Cc2ccco2)C(=O)CC2NC(=O)NC2=O)cc1 (configuration not stated) | n | n | x | n | n | n
Cc1cccc(Nc2c3c(nc4ccccc24)CCC3)c1 | x | n | x | n | n | x
CCCCC1=NN(C(=O)c2ccco2)C(O)(C(F)(F)F)C1 (configuration not stated) | x | n | x | n | n | n
COc1ccccc1NC(=S)c1ccccc1 | x | n | n | n | n | n
O=C(NCc1ccco1)c1cc([N+](=O)[O-])ccc1N1CCCCC1 | n | n | n | n | n | n
CCOc1cc(S(=O)(=O)Nc2ccc(Cl)cn2)ccc1F | n | n | n | n | n | n
CC(=O)N1CN(C2CCCC2)Cc2c1sc1c2CCCC1 | n | n | 18 | n | n | 24
CCCCCn1nc(C)c(/C=N\NC(=O)c2cc(C)oc2C)c1C | 85 | n | n | n | n | n
Cc1[nH]c2ccccc2c1NC(=O)CN1CCN(C(=O)c2ccco2)CC1 | x | n | x | n | n | x
CCN(CC)c1ccc(CNc2nc3ccccc3n2CCN2CCCCC2)cc1 | n | 44 | x | 45 | n | n
CC1=C(C(=O)OCC2CCCO2)C(c2ccc(C)cc2)C2=C(CC(C)(C)CC2=O)N1 (configuration not stated) | x | n | x | n | n | n
Cc1cccc(C2=NNC(=O)C(c3ccc(Cl)cc3)C2)c1 (configuration not stated) | 100 | n | x | n | n | n
CN(/N=C/c1cccnc1)c1cnc2ccccc2n1 | 78 | n | x | n | n | n
CC(=O)Nc1ccc(NC2=Nc3ccccc3N3C2=Nc2c(c(C)nn2-c2ccccc2)C3c2ccccc2)cc1 (configuration not stated) | n | n | n | n | n | n
CCCc1nn(CCc2ccccn2)c(N)c1CC | 69 | n | n | n | x | n
CC(C)OP(=O)(OC(C)C)/C(C=O)=N\Nc1ccc([N+](=O)[O-])cc1 | x | 53 | x | 51 | n | x
COc1cccc2c1OC1(C)CC2NC(=O)N1 (configuration not stated) | n | n | n | n | n | n
CCOC(=O)N1CCN(CC(O)COc2ccccc2C(C)(C)C)CC1 (configuration not stated) | n | 72.0 | n | 71.5 | n | n
CCNC(=S)N=Nc1c(O)[nH]c2ccc(C(C)C)cc12 | 64 | n | n | n | n | n
CCOC(=O)c1cnc(-n2nc(C)cc2C)nc1NC1CCCCC1 | n | n | 20 | n | u | 31
O=S(=O)(Cc1ccc(Cl)cc1)c1ccccc1-c1nnc(-c2ccccc2)o1 | n | n | n | n | 14 | n
COCC(C)NC(=O)NC1(C(F)(F)F)Oc2ccc(Cl)cc2O1 (configuration not stated) | 71 | n | n | n | n | n
C/C(=N\Nc1nc2ccccc2[nH]1)c1ccc(N2CCOCC2)cc1 | 75 | n | x | n | n | n
O=C(CN1CCN(Cc2ccccc2F)C1=O)NCc1ccco1 | n | n | n | n | n | n
CC1CN(C(=S)SCCN2C(=O)CCC2=O)CC(C)O1 (configuration not stated) | x | n | x | n | n | n
SMILES | Insulin prom inh | NPY2 pot ag | NPY Y2 blocker | NPY1 pot ag | Insulin prom up | NPY Y1 blocker
COc1ccc(C(=O)Cn2nc(CNc3ccc(Br)cc3)[n+]3c2CCCCC3)cc1 | x | n | x | n | n | n
O=C1OC(C(=O)Nc2ccccc2)Cc2ccccc21 (configuration not stated) | n | n | x | n | n | n
COc1ccccc1N1CCN(C(=O)CSc2nnc3n2C(C)(C)Cc2ccccc2-3)CC1 | x | 74.9 | n | 95.8 | u | n
O=C(O)CSc1ncn[nH]1 | 77 | n | n | n | n | n
COc1ccc(S(=O)(=O)Nc2ccc(Cl)cn2)c(C)c1C | n | 36.9 | n | 59.1 | n | n
CC(=O)c1sc(NC(=O)C=C(C)C)nc1C | n | n | n | n | n | n
CCOC(=O)CNNC(=O)Nc1ccc(Cl)c(Cl)c1 | 75.0 | n | n | n | n | n
O=C(c1cnccn1)N(Cc1cccs1)C1(C(=O)NC2CCCCC2)CCCCC1 | n | n | 20.8 | n | n | 38.2
O=C(Oc1cccc(Nc2ncnc3ccccc23)c1)c1ccccc1Cl | n | n | n | n | n | n
CCOC(=O)N1CCN(CC(O)COc2ccccc2C(C)CC)CC1 (configuration not stated) | n | n | n | n | n | n
Cn1cnnc1SCC(=O)Nc1nc(-c2ccccc2)cs1 | n | n | x | n | n | n
CCC(NC(=O)Nc1nnc(C(F)(F)F)s1)(C(F)(F)F)C(F)(F)F | x | n | 25 | n | n | 38
Cc1ccc(Cn2c(-c3nonc3N)nc3ccccc32)cc1 | n | n | 21 | n | n | 23
CCCc1cc(=O)c2ccc(OC/C(C)=N/O)cc2o1 | x | n | x | n | n | x
C=C(C)CSc1nc2nc(C)c(Br)cc2[nH]1 | 79 | n | n | n | n | n
O=C(Nc1nc2ccccc2s1)C1CCN(S(=O)(=O)c2cc([N+](=O)[O-])ccc2Cl)CC1 | x | 82 | x | 80 | u | x
Cn1c(CNc2nc3ccccc3n2CCN2CCCCC2)nc2ccccc21 | n | n | n | n | n | n
Cc1ccc(C)c(SCC(=O)NC(=O)Nc2ccc3c(c2)OCCO3)c1 | 80 | n | n | n | x | n
O=C(Cc1cccs1)N(Cc1cccs1)C1(C(=O)NC2CCCCC2)CCCCC1 | n | n | 37.3 | n | n | 51.8
CCCC[N+](CC#Cc1ccccc1)(CCCC)CCCS(=O)(=O)[O-] | n | n | x | n | n | n
O=C(c1ccc(-c2cc(Cl)ccc2Cl)o1)N1CCOCC1 | n | n | x | n | x | 20.3
CCOC(=O)c1c(NC(=O)CSc2nc3cc(Cl)ccc3s2)sc(C(C)=O)c1C | n | n | n | n | n | n
COc1cccc(N=c2oc3ccccc3cc2-c2nc3ccccc3[nH]2)c1 | 83 | n | n | n | n | n
COc1ccc(CNC(=O)C(c2ccncc2)N(C(=O)Cc2cccs2)c2ccccc2)cc1 (configuration not stated) | x | n | n | n | n | n
Cc1[nH]n2c(=O)c3c(nc2c1-c1ccccc1)CCC3 | 83 | n | n | n | n | n
CC(C)CC(c1nnnn1CCc1ccccc1)N1CCC(C(N)=O)CC1 (configuration not stated) | 100 | n | n | n | x | n
CCCCCn1nc(C)c(/C=N/NC(=O)c2ccoc2C)c1C | 93 | n | n | n | x | n
CCOC(=O)c1c(N2CCCCC2)c2ccccc2[nH]c1=O | 65.6 | n | n | n | n | n
CCCCCCc1cc2cc(-c3nnc(-c4cc(OC)c(OC)c(OC)c4)o3)c(=O)oc2cc1O | n | n | n | n | 9.96 | n
COc1ccc(-n2c(-c3cc(-c4ccccc4)sc3N)n[nH]c2=S)cc1 | x | n | x | n | n | x

Assay outcomes from PubChem.
